From article PMC5695149 (Theranostics, 2017)
Starred links: 1 amine or outer side, 2 acyl side, 3 side chain; linkers in the order of their positions; H or OH if unused. Positions of bridges follow the written chain, without caps; N, C: chain ends. Non-standard residues stand in square brackets, D forms with d. Residues, ends and D or L forms follow the SMILES beside them. hNle(4R-Ph,7-yl) = O=C([C@H](C[C@@H](CCC[*:3])c1ccccc1)N[*:1])[*:2]; X1 = C[C@H](CCC[*:3])C[C@H](N[*:1])C(=O)[*:2]

Assays:
MDMX = molecular target: T1, MDMX (Homo sapiens, UniProt O15151); test: Fluorescence polarization assay, FITC-labeled peptide with GST-labeled MDMX; type: binding; conditions: compared within the library
T1 sequence (O15151 1-490): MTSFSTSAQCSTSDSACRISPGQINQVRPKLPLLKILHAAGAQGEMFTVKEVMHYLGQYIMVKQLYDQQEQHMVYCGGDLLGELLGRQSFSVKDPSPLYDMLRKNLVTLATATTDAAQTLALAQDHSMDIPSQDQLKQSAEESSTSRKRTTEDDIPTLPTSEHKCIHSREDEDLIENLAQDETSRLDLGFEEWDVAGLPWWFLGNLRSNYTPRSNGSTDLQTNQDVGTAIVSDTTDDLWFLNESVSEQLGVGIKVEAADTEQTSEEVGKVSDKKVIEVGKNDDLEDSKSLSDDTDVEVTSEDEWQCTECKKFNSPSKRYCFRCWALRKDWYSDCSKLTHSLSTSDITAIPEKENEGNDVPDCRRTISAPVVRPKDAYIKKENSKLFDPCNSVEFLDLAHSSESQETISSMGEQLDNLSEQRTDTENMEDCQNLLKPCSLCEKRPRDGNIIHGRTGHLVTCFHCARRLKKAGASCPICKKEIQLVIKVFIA
In short: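 Fluorescence polarization: FITC-labelled peptide (10 or 20 nM) incubated with MDMX protein in 140 mM NaCl, 50 mM Tris pH 8.0 for 1 h at room temperature. Peptide concentration set from FITC absorbance at 494 nm. Kd obtained by nonlinear regression of dose-response curves.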

Skov-3 cells = test: Cell viability; type: cell-based; conditions: Skov-3 (mutant p53), up to 50 μM, 48 h
In short: (§1)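 MTT assay: cells at 5 × 10^3/well were exposed to test compound (3.12, 6.25, 12.5, 25, 50 µM) in serum-free medium for 4 h. Serum was then restored for a further 44 h. MTT (5 mg/mL in PBS) was added for 4 h at 37 °C, 5% CO2. Formazan was dissolved in DMSO and absorbance read at 490 nm. At least three independent measurements, SEM shown.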

MDA-231 cells = test: Cell viability; type: cell-based; conditions: MDA-231 (mutant p53), up to 50 μM, 48 h
In short: as §1

HEK-293 cells = test: Cell viability; type: cell-based; conditions: HEK-293 normal cells, 3.12-50 µM, 48 h
In short: (§2)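 MTT viability assay. Cells were seeded at 5 × 10³/well and given the test compound at 3.12, 6.25, 12.5, 25 or 50 µM in serum-free medium for 4 h. Serum was then replaced and cells incubated a further 44 h. MTT (5 mg/mL in PBS) was added for 4 h at 37 °C, 5% CO2, and formazan was dissolved in DMSO. A490 was read. SEM from at least three independent measurements.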

QSG-7701 cells [1] = test: Cell viability; type: cell-based; conditions: QSG-7701 normal cells, 3.12-50 µM, 48 h
In short: as §2

p53 [2] = test: Western blot of p53 expression, PA-1; type: cell-based, human; conditions: PA-1, 40 µM peptide, 48 h
In short: (§3)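 Cells in 6-well plates were treated 48 h, then lysed in Tris-SDS buffer (pH 6.8). 20 μg protein was run on 10% SDS-PAGE and transferred to nitrocellulose. Blots were probed overnight at 4 °C with rabbit monoclonal anti-p53 (1:500), with pan-actin (1:1000) as reference. Goat secondary antibodies were applied 1 h at room temperature, with chemiluminescent detection.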

p53 [3] = test: Western blot of p53 expression, MCF-7; type: cell-based; conditions: MCF-7, 40 µM peptide, 48 h
In short: as §3

PA-1 cells [4] = test: Cellular uptake of FITC-labelled peptides, confocal microscopy and FACS, PA-1; type: cell-based, human; conditions: 37°C, 2 h
MCF-7 cells = test: Cellular uptake of FITC-labelled peptides, confocal microscopy, MCF-7; type: cell-based; conditions: MCF-7, FITC-labeled peptide, 37°C, 2 h
In short: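 Cells in DMEM + 10% FBS (50000/well) were grown 1 day to ~80% adherence. FITC-labelled peptide (1 mM DMSO stock) was added to 5 µM final at 37 °C. Cells were washed 3× in PBS, fixed in 4% formaldehyde for 10 min, stained with DAPI 1 μg/mL for 5 min, and imaged by confocal microscopy. PA-1 uptake was also quantified by flow cytometry.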

p53-MDM2 binding = p53-MDM2 binding (Homo sapiens, UniProt Q00987); test: Immunoprecipitation of p53-MDM2 from PA-1 cell lysates, western blotting; type: cell-based; conditions: PA-1, 40 μM, 4 h, versus DMSO control, 10% FBS
p53-MDM2 binding, sequence (Q00987 whole entry): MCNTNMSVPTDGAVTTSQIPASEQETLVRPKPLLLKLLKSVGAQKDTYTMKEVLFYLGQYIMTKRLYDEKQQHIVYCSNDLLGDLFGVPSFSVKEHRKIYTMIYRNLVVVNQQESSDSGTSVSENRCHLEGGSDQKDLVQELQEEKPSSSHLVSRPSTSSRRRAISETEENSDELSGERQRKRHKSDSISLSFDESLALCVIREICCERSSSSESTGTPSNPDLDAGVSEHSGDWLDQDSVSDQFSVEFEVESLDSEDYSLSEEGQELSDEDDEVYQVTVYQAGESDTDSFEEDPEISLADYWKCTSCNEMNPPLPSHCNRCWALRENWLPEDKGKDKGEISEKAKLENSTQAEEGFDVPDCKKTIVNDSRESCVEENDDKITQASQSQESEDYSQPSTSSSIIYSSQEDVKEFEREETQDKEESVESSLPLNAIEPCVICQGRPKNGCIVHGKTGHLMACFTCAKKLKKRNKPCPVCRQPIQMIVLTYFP
In short: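 Exponentially growing PA-1 cells received the test compound or an equal volume of DMSO. Cells were lysed in 50 mM Tris pH 8.0, 150 mM NaCl, 1 mM EDTA, 0.5% NP-40. Extract (500 µg) was precleared 2 h on protein G Sepharose, then incubated with rabbit monoclonal anti-p53 or mouse monoclonal anti-MDM2. Complexes were captured on protein G beads overnight at 4 °C and washed five times in cold lysis buffer. Western blots were probed for p53, MDM2 and pan-actin.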

sox2 and foxA2 genes = test: RT-qPCR of stemness and differentiation genes, PA-1; type: cell-based, human; conditions: PA-1, 40 µM, 48 h
In short: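 Exponentially growing PA-1 cells were seeded in 6-well plates and treated 48 h with 40 µM peptide; nutlin-3a at 1 µM was the comparator. mRNA was quantified by real-time qPCR and expressed as fold increase. Triplicates from three independent experiments, SEM shown.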

PA-1 cells [5] = test: Annexin-V/PI apoptosis assay, PA-1; type: cell-based, human; conditions: PA-1, 40 μM peptides or 5 μM nutlin-3a, 48 h
In short: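 Exposed PA-1 cells were stained with Annexin-V/PI. Apoptotic cells were counted as the sum of quadrants Q1+Q2+Q3 and reported as a ratio of total cells.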

PA-1 cells [6] = test: Cell cycle analysis by PI staining and flow cytometry, PA-1; type: cell-based, human; conditions: PA-1, 40 μM peptides or 5 μM nutlin-3a, 48 h
QSG-7701 cells [7] = test: Cell cycle analysis by PI staining and flow cytometry, QSG-7701; type: cell-based; conditions: QSG-7701, 48 h, PI staining
caspase-3 = test: Caspase-3 activity assay, PA-1; type: cell-based, human
In short: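 Apoptosis in PA-1 cells was read as caspase-3 activity after exposing the cells to a caspase-3-specific substrate.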

p53 [8] = test: p53 accumulation kinetics in HCT-116 Venus knock-in cell line; type: cell-based; conditions: HCT-116 p53-VKI; PhR 40 µM; nutlin-3a 0.5 or 5 µM (Fig. S9 legend)
PA-1 xenograft = test: Antitumor efficacy in PA-1 human xenograft model; type: in vivo, mice; conditions: for mice that died during the treatment period: 21 days of treatment
In short: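 Female athymic nude mice (BALB/c nu, 6 weeks) received 1 × 10^7 PA-1 cells in DMEM subcutaneously in the lower flank. After 10-15 days, mice with 100-150 mm3 tumors were randomized into 3 groups of 5-6. Test compound at 10 mg/kg, or PBS as negative control, was injected intratumorally every 2 days from day 0 for 21 days. Mice were followed a further 24 days; survival plotted as Kaplan-Meier curves.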

[9] = Mice voluntary cage-wheel exercise assay; type: in vivo; conditions: BALB/c mice, 10 mg/kg subcutaneous, 20 days
In short: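 BALB/c mice were randomly split into two groups given a single subcutaneous injection of PBS or test compound (10 mg/kg). Voluntary cage-wheel running cycles were recorded over 20 days after injection.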

Histological analysis = type: in vivo; conditions: 21 days after injection, compared with PBS-treated mice
In short: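 Tumor, heart, liver, spleen, lung, kidney and brain were harvested 21 days after injection. Tissue sections were stained with hematoxylin and eosin and examined for histological changes.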

p53 and p21 = test: Immunohistochemistry of tumor tissues; type: in vivo, mice; conditions: PA-1 xenograft tumor tissue, 10 mg/kg
[10] = PA-1 xenograft, 10 mg/kg every other day

With CC(=O)N[C@@H](CC(C)C)C(=O)N[C@H](C(=O)N[C@@H](Cc1ccccc1)C(=O)N[C@H]1CSCCC[C@@H](C)C[C@@H](C(=O)N[C@@H](CCC(N)=O)C(=O)N[C@@H](CC(C)C)C(=O)N[C@H](C(=O)N[C@@H](CO)C(N)=O)[C@@H](C)O)NC(=O)[C@H](Cc2c[nH]c3ccccc23)NC(=O)[C@H](Cc2ccc(O)cc2)NC(=O)[C@H](Cc2c[nH]cn2)NC1=O)[C@@H](C)O [MeR] (Ac-LTFCHYW[X1]QLTS-NH2; thioether 4-8; N-terminus assumed) the “binding ability toward MDMX” value (MDMX) was “highest binding abilities”, the “effect on cell viability” value (Skov-3 cells) was “Negligible effects” and the “effect on cell viability” value (MDA-231 cells) was “Negligible effects”. The “effect on cell growth and proliferation” value (HEK-293 cells) was “little effect on the cell growth and proliferation”, the “effect on cell growth and proliferation” value (QSG-7701 cells [1]) was “little effect on the cell growth and proliferation” and the “p53 expression (western blot)” value (p53 [2]) was “upregulated”. The “p53 expression (western blot)” value (p53 [3]) was “upregulated”.

For CC(=O)N[C@@H](CC(C)C)C(=O)N[C@H](C(=O)N[C@@H](Cc1ccccc1)C(=O)N[C@H]1CSCCC[C@@H](c2ccccc2)C[C@@H](C(=O)N[C@@H](CCC(N)=O)C(=O)N[C@@H](CC(C)C)C(=O)N[C@H](C(=O)N[C@@H](CO)C(N)=O)[C@@H](C)O)NC(=O)[C@H](Cc2c[nH]c3ccccc23)NC(=O)[C@H](Cc2ccc(O)cc2)NC(=O)[C@H](Cc2c[nH]cn2)NC1=O)[C@@H](C)O [PhR] (Ac-LTFCHYW[hNle(4R-Ph,7-yl)]QLTS-NH2; thioether 4-8; N-terminus assumed), the “binding ability toward MDMX” value (MDMX) was “highest binding abilities”, the “effect on cell viability” value (Skov-3 cells) was “Negligible effects” and the “effect on cell viability” value (MDA-231 cells) was “Negligible effects”. The “effect on cell growth and proliferation” value (HEK-293 cells) was “little effect on the cell growth and proliferation”, the “effect on cell growth and proliferation” value (QSG-7701 cells [1]) was “little effect on the cell growth and proliferation” and the “cellular uptake, comparison” value (PA-1 cells [4]; PA-1, 5 µM FITC-labelled peptide, confocal and flow cytometry) was “higher cellular uptake than MeR”. For the same molecule, the “internalization, live cell confocal imaging” value (PA-1 cells [4]; PA-1, 5 uM, live cells) was “internalized into the cells both in the cytoplasm and nucleus”, the “cellular uptake, comparison” value (MCF-7 cells) was “higher cellular uptake than MeR” and the “MDM2 protein bound to p53 (IP and western blotting)” value (p53-MDM2 binding) was “substantial reduction of MDM2 protein bound to p53”. For the same molecule, the “p53 expression (western blot)” value (p53 [2]) was “upregulated”, the “p53 expression (western blot)” value (p53 [3]) was “upregulated” and the “expression of differentiation gene foxA2 (qPCR)” value (sox2 and foxA2 genes) was “upregulation”. For the same molecule, the “expression of stemness gene sox2 (qPCR)” value (sox2 and foxA2 genes) was “significant downregulation”, the “apoptotic effect (Annexin-V/PI)” value (PA-1 cells [5]) was “more pronounced in PA-1 than those of MeR and nutlin-3a” and the cell-cycle arrest (PA-1 cells [6]) was “more effective in inducing cell-cycle arrest in the G2/M phase than MeR and nutlin-3a”. The “cell-cycle arrest in normal cell line” value (QSG-7701 cells [7]) was “did not induce cell cycle arrest”, the “apoptosis by caspase-3 activity” value (caspase-3; PA-1, dose ladder) was “dose-dependent apoptosis” and the “time to highest levels of p53 and p21” value (p53 [8]) was 12 h. The “mice that died during the treatment period” value (PA-1 xenograft; [10]) was “no mice died”, the “survival (Kaplan-Meier)” value (PA-1 xenograft; treated for 21 days and raised for another 24 days post treatment) was “able to prolong the lives of the mice” and the “voluntary running cycles versus PBS group” value [9] was “no significant differences”. For the same molecule, the “histological changes of major organs (H&E)” value (Histological analysis) was “no signs of organ lesions” and the “p53 and p21 expression in tumor tissues (immunohistochemistry)” value (p53 and p21) was “higher expression levels of p53 and p21”.

For COc1ccc(C2=N[C@@H](c3ccc(Cl)cc3)[C@@H](c3ccc(Cl)cc3)N2C(=O)N2CCNC(=O)C2)c(OC(C)C)c1 [nutlin-3a], the “apoptosis by caspase-3 activity” value (caspase-3; PA-1, at a low dose) was “minimal apoptosis”, the caspase-3 activity (caspase-3; PA-1, at higher doses (>5 μM)) was “no caspase-3 activity was detected” and the “time to highest levels of p53 and p21” value (p53 [8]) was 48 h. The “mice death in the first week of treatment” value (PA-1 xenograft; [10]) was 20%, the “mice that died during the treatment period” value (PA-1 xenograft; [10]) was “three in ten” and the “tumor growth inhibition (TGI)” value (PA-1 xenograft; PA-1 xenograft, athymic nude mice, 10 mg/kg every other day, intratumoral injection, 3 weeks) was 30%.
